Blank lines part the entries; values can stand above or below the compound they belong to.
Tests used:
[1] = molecular target: T1, Estrogen receptor (Mus musculus) (UniProt O08537+P19785); settings: Uterus
[2] = molecular target: T1, Estrogen receptor (Mus musculus)
[3] = molecular target: T1, Estrogen receptor (Mus musculus); settings: Uterus; remark: listed apart in the source
[4] = molecular target: T1, Estrogen receptor (Mus musculus); settings: Uterus; remark: listed apart in the source
[5] = molecular target: T1, Estrogen receptor (Mus musculus); remark: listed apart in the source
[6] = molecular target: T1, Estrogen receptor (Mus musculus); remark: listed apart in the source
[7] = molecular target: T1, Estrogen receptor (Mus musculus); settings: Uterus; remark: listed apart in the source
[8] = molecular target: T1, Estrogen receptor (Mus musculus); settings: Uterus; remark: listed apart in the source
[9] = molecular target: T1, Estrogen receptor (Mus musculus); remark: listed apart in the source
[10] = molecular target: T1, Estrogen receptor (Mus musculus); remark: listed apart in the source
[11] = molecular target: T1, Estrogen receptor (Mus musculus); settings: Uterus; remark: listed apart in the source
[12] = molecular target: T1, Estrogen receptor (Mus musculus); settings: Uterus; remark: listed apart in the source
[13] = molecular target: T1, Estrogen receptor (Mus musculus); settings: Uterus; remark: listed apart in the source
[14] = molecular target: T1, Estrogen receptor (Mus musculus); experiment: Uterotrophic effect in BD2F mice bearing transplantable hormone dependent MXT at 0.8 mg dose; type: functional, tissue-based
In short: (§1)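 MXT-bearing female BD2F1 mice (10 per group) dosed sc in olive oil three times weekly for 6 weeks from the day after tumor transplantation. Uteri excised at sacrifice and dry weight determined; values given as mean ± SD.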

[15] = molecular target: T1, Estrogen receptor (Mus musculus); experiment: Uterotrophic effect in mice at 10 ug dose; type: functional, tissue-based; design: unit not given here; settings: Uterus
In short: (§2)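 Immature female NMRI mice, 20 days old, 10 per group, given daily sc injections of 0.1 mL olive oil solution for 3 days. Uteri removed 24 h after the last dose, fixed in Bouin's solution, washed, dried and weighed. Antiestrogenic testing measured inhibition of estrone-stimulated uterine growth.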

[16] = molecular target: T1, Estrogen receptor (Mus musculus); experiment: Uterotrophic effect in mice at 0.1 ug dose; type: functional, tissue-based; design: unit not given here; settings: Uterus
In short: as §2

Mus musculus [17] = species on record: Mus musculus; experiment: Relative average tumor wet weight in treated compared to untreated mice at 0.8 mg dose; type: functional
In short: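 MXT mammary tumor pieces of 1-2 mm³ from syngeneic donors were implanted sc by trocar into female BD2F₁ mice aged 8-10 weeks (20.0 ± 1.7 g), groups of 10. From the next day, compound in olive oil was given sc three times weekly for 6 weeks. Tumor wet weight was measured at the end and expressed as % T/C.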

[18] = molecular target: T1, Estrogen receptor (Mus musculus); experiment: (§3) Uterotrophic effect in mice at 0 ug dose; type: functional, tissue-based; design: unit not given here; settings: Uterus
In short: as §2

[19] = molecular target: T1, Estrogen receptor (Mus musculus); experiment: Uterotrophic effect in mice at 1 ug dose; type: functional, tissue-based; design: unit not given here; settings: Uterus
In short: as §2

Mus musculus [20] = species on record: Mus musculus; experiment: Relative average tumor wet weight in treated compared to untreated mice at 4 mg dose; type: functional
In short: (§4)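 Syngeneic female BD2F1 mice (8–10 weeks) received sc trocar implants of 1–2-mm³ MXT tumor pieces, 10 per group. Treatment began the next day: sc doses in olive oil (solution or suspension), three times weekly for 6 weeks. Tamoxifen-treated control group included. Tumor wet weight measured at sacrifice; expressed as % T/C versus untreated controls.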

[21] = molecular target: T1, Estrogen receptor (Mus musculus); experiment: Uterotrophic effect in BD2F mice bearing transplantable hormone dependent MXT at 4 mg dose; type: functional, tissue-based
In short: as §1

[22] = molecular target: T1, Estrogen receptor (Mus musculus); experiment: Uterotrophic effect in mice at 1000 ug dose; type: functional, tissue-based; settings: Uterus
In short: as §2

Mus musculus [23] = species on record: Mus musculus; experiment: Relative average tumor wet weight in treated compared to untreated mice at 20 mg dose; type: functional
In short: as §4

[24] = molecular target: T1, Estrogen receptor (Mus musculus); experiment: Uterotrophic effect in mice at 25 ug dose; type: functional, tissue-based; design: unit not given here; settings: Uterus
In short: as §2

[25] = molecular target: T1, Estrogen receptor (Mus musculus); experiment: as §3; type: functional, tissue-based; design: unit not given here; settings: Uterus; remark: listed apart in the source
In short: as §2

[26] = molecular target: T1, Estrogen receptor (Mus musculus); experiment: (§5) Uterotrophic effect in mice at 100 ug dose; type: functional, tissue-based; design: unit not given here; settings: Uterus
In short: as §2

[27] = molecular target: T1, Estrogen receptor (Mus musculus); experiment: as §5; type: functional, tissue-based; design: unit not given here; settings: Uterus; remark: listed apart in the source
In short: as §2

[28] = molecular target: T1, Estrogen receptor (Mus musculus); experiment: Uterotrophic effect in mice at 500 ug dose; type: functional, tissue-based; design: unit not given here; settings: Uterus
In short: as §2

[29] = molecular target: T1, Estrogen receptor (Mus musculus); experiment: Uterotrophic effect in mice at 5 ug dose; type: functional, tissue-based; settings: Uterus
In short: as §2

[30] = molecular target: T1, Estrogen receptor (Mus musculus); experiment: Uterotrophic effect in BD2F mice bearing transplantable hormone dependent MXT at 20 mg dose; type: functional, tissue-based; settings: Uterus
In short: as §1

T1 sequence (O08537 whole entry, looked up): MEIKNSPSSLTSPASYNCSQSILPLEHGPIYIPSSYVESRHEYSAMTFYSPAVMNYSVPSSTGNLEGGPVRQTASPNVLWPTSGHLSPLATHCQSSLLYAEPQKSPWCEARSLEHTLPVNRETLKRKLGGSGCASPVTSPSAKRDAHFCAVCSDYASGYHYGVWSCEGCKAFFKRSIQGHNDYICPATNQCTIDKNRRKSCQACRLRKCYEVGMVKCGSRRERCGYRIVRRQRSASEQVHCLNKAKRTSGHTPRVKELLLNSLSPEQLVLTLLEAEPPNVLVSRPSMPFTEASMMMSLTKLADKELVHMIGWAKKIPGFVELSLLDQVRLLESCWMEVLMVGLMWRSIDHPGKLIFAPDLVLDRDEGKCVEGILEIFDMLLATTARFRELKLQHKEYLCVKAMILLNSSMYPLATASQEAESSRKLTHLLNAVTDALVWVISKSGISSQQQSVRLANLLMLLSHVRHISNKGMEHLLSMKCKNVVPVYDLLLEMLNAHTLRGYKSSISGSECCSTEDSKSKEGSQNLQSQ
T1 sequence (P19785 whole entry, looked up): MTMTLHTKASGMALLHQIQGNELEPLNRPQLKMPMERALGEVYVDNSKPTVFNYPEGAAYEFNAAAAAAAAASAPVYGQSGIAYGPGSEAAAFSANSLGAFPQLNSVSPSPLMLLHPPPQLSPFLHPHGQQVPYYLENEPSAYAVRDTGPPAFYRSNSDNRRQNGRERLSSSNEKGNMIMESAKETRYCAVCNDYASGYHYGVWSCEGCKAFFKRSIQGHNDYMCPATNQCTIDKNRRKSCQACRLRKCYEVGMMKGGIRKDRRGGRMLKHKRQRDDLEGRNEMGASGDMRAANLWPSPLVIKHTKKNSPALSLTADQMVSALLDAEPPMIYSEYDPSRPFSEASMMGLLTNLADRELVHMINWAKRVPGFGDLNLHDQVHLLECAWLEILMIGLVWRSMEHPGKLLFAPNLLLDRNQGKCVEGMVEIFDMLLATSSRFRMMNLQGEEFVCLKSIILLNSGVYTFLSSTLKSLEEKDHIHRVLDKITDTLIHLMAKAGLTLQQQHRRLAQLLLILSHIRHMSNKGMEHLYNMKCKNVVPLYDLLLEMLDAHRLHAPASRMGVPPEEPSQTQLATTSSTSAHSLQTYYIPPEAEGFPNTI

- Effect [1]: 46.8
- Effect [2]: 41.8
- Effect [3]: 45.6
- Effect [4]: 46.8
- Effect [5]: 39.5
- Effect [6]: 39.3
- Effect [7]: 46.4
- Effect [8]: 39.8
- Effect [9]: 39.5
- Effect [10]: 39.5
- Effect [11]: 46.6
- Effect [12]: 49
- Effect [13]: 47.3
Structure (SMILES): C[C@]12CC[C@@H]3c4ccc(O)cc4CC[C@H]3[C@@H]1CCC2=O

- Uterus effect [14]: 136
- Effect [15]: 35.4
- Effect [16]: 46.9
- Effect [18]: 10.8
- Effect [19]: 42.5
- Uterus effect [21]: 188
Structure (SMILES): Oc1ccc([C@H]([C@H](c2ccc(O)cc2)C(F)(F)F)C(F)(F)F)cc1
- TC (Mus musculus [17]): 21.3%
- TC (Mus musculus [20]): 7.2%

- Effect [15]: 29
- Effect [22]: 51.8
- Effect [24]: 47.4
- Effect [16]: 15.7
- Effect [25]: 14.8
- Effect [26]: 47.8
- Effect [27]: 45.5
- Effect [28]: 52.6
- Effect [18]: 11.1
- Effect [19]: 25.3
- Effect [29]: 43
- Effect ([21]; Uterus): 74.8
- Effect [30]: 82.1
Structure (SMILES): Oc1cccc(/C(=C(/c2cccc(O)c2)C(F)(F)F)C(F)(F)F)c1
- TC (Mus musculus [23]): 11.5%
- TC (Mus musculus [20]): 25.7%

Reference: ChEMBL document CHEMBL1123408, “Influence of alkyl-chain fluorination on the action of mammary tumor inhibiting 2,3-bis(hydroxyphenyl)butanes and 2,3-bis(hydroxyphenyl)but-2-enes” (1986)
